ChEMBL document CHEMBL1123378, “Cardiotonic agents. 1. Synthesis and structure-activity relationships in a new class of 3-, 4-, and 5-pyridyl-2(1H)-quinolone derivatives” (1986)

Key:
Cavia porcellus [1] = organism: Cavia porcellus; assay: Positive inotropic activity in isolated left guinea pig atria.; assay type: functional; details: read-out: ED50 (the source's name)
Summary of the method: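 Isolated guinea pig left atria were paced electrically with square-wave pulses (2.5 Hz, 5 ms, voltage 50% above threshold) and stretched to 0.5 g resting tension. The bath was Krebs–Henseleit at 32 °C, gassed with 95% O2/5% CO2. An isoprenaline dose–response curve was run first to test each preparation. The ED50 (mol/L, dose giving 50% of maximum effect) was derived by the Ariens–Van Rossum method.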

Cavia porcellus [2] = organism: Cavia porcellus; assay: Maximum response compared to maximum response to isoprenaline.; assay type: functional
Summary of the method: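 Electrically paced isolated guinea pig left atria (2.5 Hz, 5 ms pulses, 50% above threshold) were held in Krebs–Henseleit at 32 °C under 95% O2/5% CO2 and 0.5 g resting tension. Intrinsic activity is the compound's maximal inotropic response divided by the isoprenaline maximum, with isoprenaline set to 1. The number of experiments is given per value.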

EC50 (Cavia porcellus [1]) | SMILES | Intrinsic activity (Cavia porcellus [2])
> 77 µM | Cl.Nc1cc2ccccc2nc1O | 0.2
20 µM | Cl.Oc1ccc2c(-c3ccncc3)ccc(O)c2n1 | 0.24
35 µM | COc1ccc(-c2ccncc2)c2ccc(O)nc12.Cl | 0.75
6.75 µM | Br.Oc1ccc2c(-c3cccnc3)ccc(O)c2n1 | 0.62
5.75 µM | COc1ccc(-c2cccnc2)c2ccc(O)nc12.Cl | 0.79
235 µM | COc1ccc(N)c2ccc(O)nc12.Cl | 0.23
12 µM | COc1ccc(-c2cccnc2)c2c1NC(=O)CC2 | 0.56
300 µM | Oc1nc2ccccc2cc1-c1cccnc1 | 0.08
8.3 µM | COc1ccc(-c2cccnc2)cc1NC(=O)CC(C)=O | 0.51
22 µM | COc1ccc(-c2ccccn2)c2c1NC(=O)CC2 | 0.44
1.3 µM | Oc1ccc2c(-c3cccnc3)cccc2n1 | 0.83
31 µM | COc1ccc(-c2ccncc2)c2c1NC(=O)CC2 | 0.75

Further lines, the compound ahead of its results:

SMILES | EC50 (Cavia porcellus [1]) | Intrinsic activity (Cavia porcellus [2])
COc1cccc2c(-c3ccncc3)cc(O)nc12.Cl | 38 µM | 0.45
Cl.Oc1cc(-c2ccncc2)c2cccc(O)c2n1 | 22 µM | 0.55
COc1ccc(-c2ccccn2)c2ccc(O)nc12 | 34.5 µM | 0.62
CCO/C=C\C(=O)Nc1cc(-c2cccnc2)ccc1Cl |  | 0.28
CCO/C=C\C(=O)Nc1cccc(-c2cccnc2)c1 |  | 0.42
CCO/C=C\C(=O)Nc1cccc(-c2ccccn2)c1 |  | 0.33
CCO/C=C\C(=O)Nc1cc(-c2cccnc2)ccc1OC |  | 0.54
CC(C)NCC(O)c1ccc(O)c(O)c1 (centres undefined) [ISOPROTERENOL] |  | 1
Cc1[nH]c(=O)c(C#N)cc1-c1ccncc1 [MILRINONE] | 14 µM | 0.67
COc1cc([S+](C)[O-])ccc1-c1nc2cccnc2[nH]1 (centres undefined) [SULMAZOLE] | 12 µM | 0.85
